Assay results published in ChEMBL document CHEMBL3352597, “Heck products of parthenolide and melampomagnolide-B as anticancer modulators that modify cell cycle progression” (Eur J Med Chem, 2014).
Active and inactive are the calls of the source. The rule behind the calls is not given here.

Tested on: Oocyte
Experiment: Induction of immature stage VI Xenopus oocyte maturation assessed as stimulation of progesterone-mediated maturation measured as germinal vesicle (nuclear) breakdown at 100 uM after overnight incubation
Assay type: functional, cell-based
Procedure, shortened: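 Oocytes (20 per well) pre-treated overnight with compound (100 μM final, DMSO) or DMSO vehicle, then stimulated with 2 μg/ml progesterone. GVBD (animal-pole white spot) scored at the time 50% of DMSO controls reach GVBD. Rate relative to control: 1.0 means no difference, above 1.0 acceleration, below 1.0 delay, 0.0 no maturation. Differences over 20% followed up.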

C[C@@]12CC/C=C(/CO)CC[C@@H]3/C(=C\c4cccs4)C(=O)O[C@@H]3[C@@H]1O2
Activity: Active
